Compound activity as filed in PubChem.
SMARCA2 act: increases SMARCA2 function in MMTV reporter cells | MG213 cells, MMTV-luciferase reporter, dexamethasone, overnight | activation, % at 9.1 µM | actives 1% (n = 370,000) | AID 652017; in the data active = activation above about 7.8%;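 also: 0% = vehicle wells and 100% = reference activator wells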
MPTP inh: permeability transition pore inhibition; isolated mouse mitochondria, Ca2+ swelling absorbance, 30 min; inhibition, % at 10 µM; actives 1.4% (n = 360,000);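 active = inhibition of 50% or more, scaled per plate between neutral and stimulator controls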;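 also: 0% = DMSO wells given calcium and 100% = 1 mM EGTA wells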
MC4R ag barr: agonists of human melanocortin 4 receptor (MC4R) beta-arrestin; actives 0.98% (n = 360,000); P32245; U2OS MC4R beta-arrestin complementation, luminescence; percent of melanotan II response, DMSO zero; activation, % at 8.9 µM; AID 540308;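 active = activation above a per-plate cutoff, the mean activation of sample wells on that plate plus 3 SD, cut at about 8% in these data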
MC4R antagonist: antagonists of human melanocortin 4 receptor (MC4R); P32245; MC4R-expressing cells, MTII-stimulated cAMP, LANCE TR-FRET; inhibition, % at 6.5 µM; actives 0.48% (n = 360,000); AID 540295;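 active = inhibition above its plate's cutoff, the mean of tested wells on that plate plus 3 SD, cut at about 29% in these data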;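 also: 0% = Melanotan II alone and 100% = Melanotan II plus saturating MCL0020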
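System: U2OS-MC4R stable cell line; Technique: Eu-cAMP/anti-cAMP TR-FRET, emission 671 nm; Repeats: single well per compound; Also added: Melanotan II; Dosing: one concentration, 6.5 µM nominal; Schedule: 30-min compound, 1-h challenge, 1-h detection, room temperature.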
ATG4B inh: inhibitors of human ATG4B cysteine protease | inhibition, % at 8.33 µM | actives 0.51% (n = 340,000) | Q9Y4P1 | ATG4B cleavage of LC3-PLA2, NBD-HPC fluorescence, 1 h; in the data active = inhibition above about 40%
Target sequence (Q9Y4P1 whole entry, looked up): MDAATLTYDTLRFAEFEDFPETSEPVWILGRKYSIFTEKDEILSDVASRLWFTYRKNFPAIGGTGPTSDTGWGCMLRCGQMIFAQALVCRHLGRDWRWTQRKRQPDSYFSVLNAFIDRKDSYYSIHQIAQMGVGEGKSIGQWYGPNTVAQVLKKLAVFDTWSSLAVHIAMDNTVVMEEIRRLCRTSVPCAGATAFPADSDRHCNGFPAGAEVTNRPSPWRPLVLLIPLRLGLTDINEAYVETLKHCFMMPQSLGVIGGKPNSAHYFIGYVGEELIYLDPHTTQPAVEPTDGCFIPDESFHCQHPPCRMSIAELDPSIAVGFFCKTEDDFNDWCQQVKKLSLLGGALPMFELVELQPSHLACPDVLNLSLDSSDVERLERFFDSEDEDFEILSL
MC4R barr conf: human MC4R beta-arrestin agonism confirmation; activation, % at 8.9 µM; AID 602192; actives 31% (n = 2,400); U2OS MC4R beta-arrestin recruitment, luminescence; scaled DMSO 0%, Melanotan II 100%; shares compounds with MC4R ag barr;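 active = mean activation across replicates above the hit cutoff set in the earlier primary screen, cut at about 8% in these data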
MOR DOR agonist: activates mu-delta opioid heterodimer, MC4R agonist counter-screen; shares compounds with MC4R ag barr; U2OS PathHunter beta-arrestin, beta-gal luminescence; percent of deltorphin B response, DMSO zero; activation, % at 9.2 µM; actives 5.8% (n = 2,400); AID 602194;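 active = mean activation across replicates exceeds the hit threshold derived in the earlier primary screen, cut at about 18% in these data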;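 also: 100% = deltorphin B at 0.9 µM final and 0% = DMSO alone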
* hit, by the source's call; nt = no result shown. Most compounds without a hit are left out; they make up all but 4.1% or so of the library.

SMILES	SMARCA2 act	MPTP inh	MC4R ag barr	MC4R antagonist	ATG4B inh	MC4R barr conf	MOR DOR agonist
COc1ccc(OC)c(NC(=O)c2cc(-c3cc(C)ccc3O)n[nH]2)c1	1	5	10*	0	10	2	15
CC(c1c[nH]c2ccccc12)c1cn(C)c2ccccc12 (stereo not given)	-4	nt	nt	nt	nt	nt	nt
CC[C@@H](CCC(=O)N(c1ccccc1)c1ccccc1)c1ccc(C)cc1	-6	nt	nt	nt	nt	nt	nt
CC(=C/c1ccco1)/C=N/NC(=O)CSc1nnc(SCc2ccc(C)cc2)s1	-6	7	20*	8	9	3	5
Cc1cc(C)c(Cn2c(=O)n(CCCC(=O)NCc3ccco3)c(=O)c3sccc32)c(C)c1	3	1	33*	0	0	-1	7
COc1cc(NS(=O)(=O)c2ccc(NC(=S)NC(=O)c3sc4ccccc4c3Cl)cc2)ncn1	11*	1	15*	-1	2	19*	1
COc1ccc(/C=C/C(=O)OCC(=O)Nc2ccc(N3CCOCC3)cc2)cc1	0	1	5	-2	-11	nt	nt
Cc1ccc(C)c(N2CCN(S(=O)(=O)c3ccc4[nH]c(=O)ccc4c3)CC2)c1	-4	0	17*	3	-7	8	11
COC[C@H]1CCCN1c1cccc2c1S(=O)(=O)N(C1CC1)CC[C@@H](C)O2	-3	nt	nt	nt	nt	nt	nt
O=C(O)c1cc(S(=O)(=O)Nc2ccccc2C(=O)O)ccc1O	-2	0	0	3	-1	nt	nt
CCOC(=O)[C@@]12CCCC3=C1N(CCC3)C(=O)[C@H]2CC(=O)NCCC(C)C	-2	nt	nt	nt	nt	nt	nt
CCCCCCCC/C=C\CCCCCCCC(=O)NCCc1ccc(O)c(O)c1	-9	6	9.8*	14	5	7	5
C/C(=N\Nc1ccc(S(N)(=O)=O)cc1[N+](=O)[O-])c1ccc2c(c1)OCO2	-2	4	13*	11	-8	4	5
CCCCCCC[C@@H](C/C=C/CCC(=O)O)OC	-2	2	2	5	-11	nt	nt
COc1cc2c(cc1NC(=O)Nc1ccc(F)cc1)oc1ccccc12	0	36	11*	-4	1	1	3
O=C1NC[C@@H](Cc2cccc3ccccc23)N(CCc2cc(C(F)(F)F)cc(C(F)(F)F)c2)C1=O	0	0	11*	-1	-16	9.8*	3
CCOc1ccc(N2C(=O)/C(=C/c3cccs3)N(C)C2=S)cc1	-1	0	26*	4	-4	12*	4
Cc1ccccc1Cn1cccc1/C=C1/C(=N)N2C=CSC2=NC1=O	-2	-20	14*	1	-1	2	2
C/C(=N\NC(=O)COc1cccc2ccccc12)c1cccs1	0	-1	17*	0	-4	17*	6
COc1cccc(/C=N/NC(=O)C(=O)Nc2ccccc2OC(F)(F)C(F)F)c1	3	1	16*	-1	-2	3	6
COC(=O)[C@]12C[C@H](CC(=O)NCc3cccc4ccccc34)C(=O)N(Cc3ccc4c(c3)OCO4)C1=C[C@H](C(C)C)O[C@@H]2C1CC1	-3	nt	nt	nt	nt	nt	nt
O=C(CCCn1c(SCC(=O)c2ccc(F)cc2)nc2ccccc2c1=O)NCc1ccccc1	-2	10	24*	12	5	2	13
CN(CCOC(=O)c1cc2ccccc2o1)C1CN(Cc2cn(Cc3cccc(F)c3)nn2)S(=O)(=O)C1 (stereo not given)	1	nt	nt	nt	nt	nt	nt
Cc1cccc(OCCSCc2nc3ccccc3[nH]2)c1	0	2	-2	-1	3	nt	nt
O=C(CSc1nc2ccc(NC(=O)CSc3nnnn3-c3ccccc3)cc2s1)Nc1ccccc1	1	5	14*	18	9	8	4
SMILES	SMARCA2 act	MPTP inh	MC4R ag barr	MC4R antagonist	ATG4B inh	MC4R barr conf	MOR DOR agonist
COc1ccc(-n2c(SCc3nc4ccccc4[nH]3)nc3ccccc3c2=O)cc1	-5	nt	nt	nt	nt	nt	nt
Cc1ccc(CN2CC(C(=O)Nc3nnc(SCc4c(Cl)cccc4Cl)s3)CC2=O)cc1 (stereo not given)	-2	-1	29*	2	29	8	4
CCn1nc(NC(=O)c2cccnc2)c2cc3cccc(C)c3nc21	1	-10	17*	1	-8	0	3
CCOc1ccc(-c2n[nH]c(C)c2Oc2ccccc2OC)c(O)c1	-4	2	12*	11	-5	3	7
COc1ccc(CC(N)c2csc(NC(=O)NCc3ccccc3)n2)cc1 (stereo not given)	-2	2	3	7	nt	nt	nt
COc1cc(COCC(O)CN2CCN(CCN3C(=O)c4cccc5cccc(c45)C3=O)CC2)cc(OC)c1OC (stereo not given)	1	3	0	9	-4	nt	nt
CCN(C(=O)[C@@H](C1CC1)[C@@H](O)c1ccc(C(C)=O)cc1)c1ccccc1	-1	nt	nt	nt	nt	nt	nt
O=C(CSc1nc2ccccc2s1)Nc1ccc2c(c1)oc1ccccc12	-1	16	17*	4	2	5	4
COc1cc(CC(=O)NCCc2ccc(OCc3ccccc3)cc2)c([N+](=O)[O-])cc1OC	2	1	12*	2	0	2	5
CCN(CC)CC(=O)Nc1cccc2c1C(=O)c1ccccc1C2=O	-2	8	11*	24	7	2	6
O=C(NCc1ccc2c(c1)OCO2)c1cc(-c2ccccc2Cl)on1	-1	0	1	17	24	nt	nt
Cc1nn(Cc2ccc(F)cc2)c2sc(C(=O)Nc3nccs3)cc12	-4	1	13*	3	-1	2	5
COC(=O)[C@H](C(C)C)N1Cc2nnn(Cc3ccc(C)cc3)c2-c2ccccc2S1(=O)=O	1	nt	nt	nt	nt	nt	nt
NC(Cc1ccc(C(F)(F)F)cc1)c1csc(NC(=O)Nc2ccccc2)n1 (stereo not given)	-2	7	19*	1	nt	19*	13
O=C(OCCN1CCN(C2CN(Cc3cn(Cc4ccc([N+](=O)[O-])cc4)nn3)S(=O)(=O)C2)CC1)c1cc2ccccc2o1 (stereo not given)	0	nt	nt	nt	nt	nt	nt
CC(=O)c1ccc(NC(=O)COC(=O)c2ccccc2Nc2ccccc2)cc1	-2	36	10*	4	-5	4	6
Cc1ccc(CSc2nnc(Nc3ccc(C)cc3)s2)cc1	-6	21	19*	14	-4	4	4
COc1ccc(NS(=O)(=O)c2cc(NC(=O)Cc3c(F)cccc3Cl)ccc2OC)cc1	0	0	-1	2	-9	nt	nt
Cc1ccc(C(=O)c2coc3c2C(=O)C(=O)c2ccccc2-3)cc1	-4	4	16*	-7	-7	17*	9
Cc1ccc(C)c(C(=O)Nc2nc3ccccc3[nH]2)c1	3	-1	4	9	1	nt	nt
